ChEMBL document CHEMBL4387719, “Investigation of biaryl heterocycles as inhibitors of Wee1 kinase” (Bioorg Med Chem Lett, 2019)
Active and inactive are the calls of the source. The rule behind the calls is not given here.

Assays:
NCI-H1299 = experiment: Antiproliferative activity against human NCI-H1299 cells after 72 hrs by cell titer glo assay; format: functional, cell-based; conditions: NCI-H1299, 72 h
Wee1-like protein kinase [1] = biological target: T1, Wee1-like protein kinase (Homo sapiens, UniProt P30291); experiment: Binding affinity to wild type N-terminal GST-tagged human WEE1 catalytic domain (215 to 646 residues) expressed in baculovirus expression system measured after 1 hr by TR-FRET assay
Wee1-like protein kinase [2] = biological target: T1, Wee1-like protein kinase; experiment: Inhibition of WEE1 in human NCI-H1299 cells assessed as reduction in Cdc2 phosphorylation at Tyr15 residue measured after 6 hrs by ELISA; format: cell-based
[3] = Clearance in mouse microsomes; format: ADME, Microsome
[4] = Clearance in iv dosed mouse; format: ADME, organism-based; conditions: in vivo
[5] = AUC in po dosed mouse; format: ADME, organism-based; conditions: in vivo
[6] = Oral bioavailability in mouse; format: ADME, organism-based; conditions: in vivo
MX1 [7] = experiment: (§1) Potentiation of irinotecan-induced antitumor activity against BRCA1/p53 deficient human MX1 cells xenografted in SCID mouse assessed as tumor growth inhibition at 25 mg/kg/day, po administered every other 2 days for 4 times 24 days post-tumor innoculation and measured twice weekly for 43 days in presence relative to irinotecan; format: functional; conditions: read-out: TGI
Procedure, shortened: (§2)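 MX-1 brei (homogenized tumour cell suspension) was injected subcutaneously into the flank of SCID mice. Treatment started at tumour volume ~350 mm³, with dosing beginning on day 24. Arms were vehicle, irinotecan 10 mg/kg/day Q4Dx4, or irinotecan 10 mg/kg/day Q4Dx4 plus test agent 25 mg/kg/day QD, 2 days on/2 days off, for 4 cycles. Tumour volumes were measured twice weekly.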

MX1 [8] = experiment: as §1, with “delay” for “inhibition”, “times starting” for “times”, “weekly” for “weekly for 43 days in presence”; format: functional; procedure, shortened: as §2
MX1 [9] = experiment: as §1, with “times starting from” for “times”, “weekly” for “weekly for 43 days in presence”, “to control” for “to irinotecan”; format: functional; conditions: read-out: TGI; procedure, shortened: as §2
[10] = Half life in iv dosed mouse; format: ADME, organism-based; conditions: in vivo
MX1 [11] = experiment: Antitumor activity against BRCA1/p53 deficient human MX1 cells xenografted in SCID mouse assessed as tumor growth inhibition at 25 mg/kg/day, po administered every other 2 days for 4 times starting 24 days post-tumor innoculation and measured twice weekly; format: functional, organism-based

T1 sequence (P30291 whole entry, the tested form may be a part): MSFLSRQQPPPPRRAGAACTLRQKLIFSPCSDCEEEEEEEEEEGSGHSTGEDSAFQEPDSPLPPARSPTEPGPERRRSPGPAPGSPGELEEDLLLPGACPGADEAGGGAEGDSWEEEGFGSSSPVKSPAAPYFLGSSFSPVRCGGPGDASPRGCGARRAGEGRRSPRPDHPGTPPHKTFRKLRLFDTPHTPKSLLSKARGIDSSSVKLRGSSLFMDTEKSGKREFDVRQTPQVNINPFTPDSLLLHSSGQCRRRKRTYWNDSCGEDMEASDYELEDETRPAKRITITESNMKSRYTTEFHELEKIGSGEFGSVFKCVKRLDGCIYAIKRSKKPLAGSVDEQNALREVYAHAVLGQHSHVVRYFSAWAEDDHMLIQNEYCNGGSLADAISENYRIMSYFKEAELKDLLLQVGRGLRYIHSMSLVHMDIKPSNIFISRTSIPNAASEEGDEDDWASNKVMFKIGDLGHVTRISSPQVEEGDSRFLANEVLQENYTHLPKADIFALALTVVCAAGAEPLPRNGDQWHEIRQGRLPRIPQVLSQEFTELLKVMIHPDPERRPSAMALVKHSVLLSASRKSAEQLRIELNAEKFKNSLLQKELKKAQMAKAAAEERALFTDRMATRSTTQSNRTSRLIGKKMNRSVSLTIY

| EC50 (NCI-H1299) | Ki (Wee1-like protein kinase [1]) | EC50 (Wee1-like protein kinase [2]) | CLint scaled [3] | SMILES | further results |
| --- | --- | --- | --- | --- | --- |
| 140 nM | 0.6 nM | 18 nM | 753 mL/min/kg | CN1Cc2cc(Nc3ncc4c(=O)n(-c5c(Cl)cccc5Cl)cc(C(F)F)c4n3)ccc2C2(CC2)C1 |  |
| 1720 nM |  | 324 nM | 582 mL/min/kg | CN1CCN(c2ccc(Nc3ncc4c(=O)c(-c5c(Cl)cccc5Cl)cn(C5COC5)c4n3)cc2)CC1 |  |
| 60 nM |  | 25 nM | 320 mL/min/kg | CN1Cc2cc(Nc3ncc4c(=O)n(-c5c(Cl)cccc5Cl)cc(CO)c4n3)ccc2C2(CC2)C1 |  |
| 130 nM | 0.5 nM | 28 nM | 727 mL/min/kg | Cc1cn(-c2c(Cl)cccc2Cl)c(=O)c2cnc(Nc3ccc4c(c3)CN(C)CC43CC3)nc12 |  |
| 390 nM |  | 31 nM | 458 mL/min/kg | CN1Cc2cc(Nc3ncc4c(=O)c(-c5c(Cl)cccc5Cl)cn(C5CC5)c4n3)ccc2C2(CC2)C1 |  |
| 80 nM | 0.3 nM | 21 nM | 463 mL/min/kg | C=Cc1cn(-c2c(Cl)cccc2Cl)c(=O)c2cnc(Nc3ccc4c(c3)CN(C)CC43CC3)nc12 |  |
| 520 nM |  | 79 nM | 270 mL/min/kg | CN1CCN(c2ccc(Nc3ncc4c(=O)c(-c5c(Cl)cccc5Cl)cn(C)c4n3)cc2)CC1 |  |
| > 10000 nM | 0.2 nM | 4020 nM | 482 mL/min/kg | CN1CCN(c2ccc(Nc3ncc4c(=O)c(-c5c(Cl)cccc5Cl)cn(CC(C)(C)O)c4n3)cc2)CC1 |  |
| 330 nM | 0.6 nM | 29 nM | 532 mL/min/kg | CN1Cc2cc(Nc3ncc4c(=O)c(-c5c(Cl)cccc5Cl)c[nH]c4n3)ccc2C2(CC2)C1 |  |
| 100 nM | 0.3 nM | 11 nM | 413 mL/min/kg | CN1Cc2cc(Nc3ncc4c(=O)c(-c5c(Cl)cccc5Cl)cn(C)c4n3)ccc2C2(CC2)C1 | clearance [4]: 25 mL/min/kg; AUC [5]: 6.2 µM·h; bioavailability [6]: 44%; inhibition in vivo at 25 mg/kg/day (MX1 [7]): 57%; Activity (MX1 [8]): 48%; inhibition in vivo at 25 mg/kg/day (MX1 [9]): 88%; half-life [10]: 2.7 h; TGI (MX1 [11]): Active |
|  | 1.1 nM |  | 635 mL/min/kg | CN1Cc2cc(Nc3ncc4c(=O)n(-c5c(F)cccc5Cl)c5nccn5c4n3)ccc2C(C)(C)C1 |  |
| 7650 nM | 24.4 nM | 2850 nM | 1970 mL/min/kg | CN(C)CCn1cc(-c2c(Cl)cccc2Cl)c(=O)c2cnc(Nc3ccc(N4CCN(C)CC4)cc3)nc21 |  |
| 500 nM | 0.2 nM | 246 nM |  | CN1CCN(c2ccc(Nc3ncc4c(=O)c(-c5c(Cl)cccc5Cl)cn(-c5ccccc5)c4n3)cc2)CC1 |  |
| 460 nM | 1 nM | 22 nM | 582 mL/min/kg | CN1CCN(c2ccc(Nc3ncc4c(=O)c(-c5c(Cl)cccc5Cl)cn(C5CC5)c4n3)cc2)CC1 |  |
| 210 nM |  | 19 nM |  | CCn1cc(-c2c(Cl)cccc2Cl)c(=O)c2cnc(Nc3ccc4c(c3)CN(C)CC43CC3)nc21 |  |
